Assay results of several laboratories.
CDK7 with cyclin H: Cyclin-dependent kinase 7, with cyclin H (CDK7, Homo sapiens, UniProt P50613)
CDK7: Cyclin-dependent kinase 7 (CDK7, Homo sapiens, UniProt P50613)

SMILES | target | assay | conditions | endpoint | result
Oc1ccc(-c2nc(-c3ccncc3)c(-c3ccc(F)cc3)[nH]2)cc1 | CDK7 with cyclin H | cell-free assay | 0.5 µM | remaining signal | 99.4%
CC[C@]12CCCN3CCc4c(n(c5ccccc45)[C@@](O)(C(=O)OC)C1)[C@@H]32 | CDK7 with cyclin H | enzyme activity, inhibitor, ADP detection | 10 µM | inhibition | -20.8%
Cc1ccc(NC(=O)c2ccc(C)c(C(F)(F)F)c2)cc1C#Cc1nn(C2CCC(O)CC2)c2ncnc(N)c12 (stereo not drawn) | CDK7 | cell-free assay | 10 µM | remaining signal | 103%
COc1cc2oc(-c3ccccc3)cc(=O)c2c(OC)c1OC | CDK7 with cyclin H | enzyme activity, inhibitor, ADP detection | 10 µM | inhibition | 22.4%
Cc1cnc(NC2CCOCC2)nc1-n1cnc(C(=O)NC(CN)c2cc(F)cc(Cl)c2)c1 (stereo not drawn) | CDK7 | enzyme activity, inhibitor, radiometric | 1 µM | remaining activity | 16%
CN1CCN(c2cnc3c(C4CCN(C(=O)c5ccc(OC(F)(F)F)cc5N)CC4)ncnc3c2)CC1 | CDK7 | cell-free assay, competition with immobilised ligand | 1 µM | remaining binding | 89%
Cc1ccc(C(=O)Nc2ccc(CN3CCN(C)CC3)c(C(F)(F)F)c2)cc1C#Cc1cnc2cccnn12 | CDK7 | enzyme activity, inhibitor | 23.5 nM | remaining activity | 47%
CC(=O)Nc1c(C(C)=O)c(=O)n(C)c2nc(-c3ccc(Cl)cc3Cl)c(-c3ccc(Cl)cc3)cc12 | CDK7 | cell-free assay, competition with immobilised ligand | 1 µM | remaining binding | 100%
Cn1cnc(Br)c1C1=CN(c2ncnc3[nH]cnc23)CCS1 | CDK7 | enzyme activity, inhibitor, radiometric | 2 µM | inhibition | 44.3%
O=C(Nc1cnn(-c2csc(C(=O)NC3COC3)c2)c1)Nc1c(F)cccc1Cl | CDK7 with cyclin H | enzyme activity, inhibitor | 5 µM | remaining activity | 95.8%
CO[C@@H](C)c1c(Nc2ccc([C@H](N(C)C(=O)C3CCS(=O)(=O)CC3)C(F)(F)F)cc2)cnc2cc(Cl)nn12 | CDK7 | cell-free assay, competition with immobilised ligand | 1 µM | remaining binding | 100%
C=C(C)[C@@H]1CC[C@]2(C(=O)O)CC[C@]3(C)[C@H](CC[C@@H]4[C@@]5(C)CC[C@H](O)C(C)(C)[C@@H]5CC[C@]43C)[C@@H]12 | CDK7 with cyclin H | enzyme activity, inhibitor, ADP detection | 10 µM | inhibition | 35.2%
CCS(=O)(=O)c1cc2cc(C[C@@](O)(CC(C)(C)c3ccc(F)cc3C(N)=O)C(F)(F)F)[nH]c2cn1 | CDK7 | cell-free assay, competition with immobilised ligand | 1 µM | remaining binding | 99%
CCN(CC)CCNC(=O)c1c(C)[nH]c(/C=C2\C(=O)Nc3ccc(F)cc32)c1C | CDK7 with cyclin H | cell-free assay | 0.5 µM | remaining signal | 73.4%
O=c1cc(-c2ccccc2)oc2ccccc12 | CDK7 with cyclin H | enzyme activity, inhibitor, ADP detection | 10 µM | inhibition | 41.7%
Cc1cc(NC(=O)c2cccc(S(F)(F)(F)(F)F)c2)cc(-n2ccn3nc(-c4cccnc4)cc23)c1 | CDK7 | cell-free assay, competition with immobilised ligand | 1 µM | remaining binding | 100%
CC(C)(C)c1nc(-c2cccc(NS(=O)(=O)c3c(F)cccc3F)c2F)c(-c2ccnc(N)n2)s1 | CDK7 with cyclin H | enzyme activity, inhibitor, radiometric | 1 µM | remaining activity | 109%
Nc1ncnc2occ(-c3ccc(NC(=O)Nc4cc(C(F)(F)F)ccc4F)cc3)c12 | CDK7 | cell-free assay, inhibitor | 20 µM | remaining signal | 0.9%
CS(=O)(=O)N1CCCC(NC(=O)[C@H](CCC2CCCCC2)NC(=O)c2ccc(CNc3ncnc4c3nnn4-c3ccccc3)cc2)C1 (stereo partly drawn) | CDK7 | cell-free assay, competition with immobilised ligand | 0.1 µM | remaining binding | 100%
CN1C(=N)N(C)/C(=C/c2c[nH]c3ccccc23)C1=O | CDK7 with cyclin H | enzyme activity, inhibitor, ADP detection | 10 µM | inhibition | 34.1%
CNC(=O)c1cc(Oc2ccc(NC(=O)Nc3ccc(Cl)c(C(F)(F)F)c3)cc2)ccn1 | CDK7 with cyclin H | enzyme activity, inhibitor | 0.3 µM | inhibition | -3%
COc1c(-c2ccccc2)oc2c(ccc3occc32)c1=O | CDK7 with cyclin H | enzyme activity, inhibitor, ADP detection | 10 µM | inhibition | -0.1%
CNC(=O)Nc1ccc2c(c1)[C@@]1(CC2)OC(=O)N(CC(=O)N(Cc2ccc(F)cc2)[C@@H](C)C(F)(F)F)C1=O | CDK7 | cell-free assay, competition with immobilised ligand | 1 µM | remaining binding | 76%
CC(C)c1ccc(NC(=O)c2cccs2)c(-c2nc3ccccc3[nH]c2=O)c1 | CDK7 | enzyme activity, inhibitor | 1 µM | activity vs control | 85%
Cc1ccc(C(=O)NCc2ccsc2)cc1C#Cc1cn(C(C)C)c2ncnc(N)c12 | CDK7 | enzyme activity, inhibitor | 1 µM | activity vs control | 94%
O=C1C[C@@H](c2ccc(O)cc2)Oc2cc(O)cc(O)c21 | CDK7 with cyclin H | enzyme activity, inhibitor, ADP detection | 10 µM | inhibition | 3.7%
CCCOc1ccc(OC)c(F)c1C(=O)c1ccc(C(=O)N[C@@H]2CNC[C@H]2NC(=O)c2ccc3[nH]ncc3c2)cc1 | CDK7 | enzyme activity, inhibitor | 10 µM | remaining activity | 13%
Cn1cc2c3ccccc3nc-2c2ccccc21 | CDK7 with cyclin H | enzyme activity, inhibitor, ADP detection | 10 µM | inhibition | 38.3%
C[C@@H]1CN(c2cc(-c3n[nH]c4ccc(OC5(C)CC5)cc34)ncn2)C[C@H](C)O1 | CDK7 | cell-free assay, competition with immobilised ligand | 0.1 µM | remaining binding | 56%
O=C1Nc2ccc(Cl)cc2C1=Cc1cc(Cl)c(O)c(Cl)c1 | CDK7 with cyclin H | cell-free assay | 0.5 µM | remaining signal | 96.7%
